ChEMBL document CHEMBL3232958, “Antiproliferative and uncoupling effects of delocalized, lipophilic, cationic gallic acid derivatives on cancer cell lines. Validation in vivo in singenic mice” (J Med Chem, 2014)
Activity calls are given as the source filed them. No cut-off for these calls is given here.

Tests used:
[1] = Cytotoxicity against mouse TA3/Ha cells after 48 hrs by neutral red assay; format: functional, cell-based
Procedure, shortened: (§1)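 Neutral red uptake after 48 h exposure at 37 °C, 5% CO2. Seeding: 1 × 10^5 cells/mL for TA3, TA3-MTX-R and CCRF-CEM; 4 × 10^4 cells/mL for MM3MG. Dye at 100 μg/mL for 2 h, then ethanol/acetic acid extraction and absorbance at 540 nm. IC50 from variable-slope sigmoidal dose–response fit; at least three independent experiments in triplicate, mean ± SEM.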

[2] = Cytotoxicity against mouse multidrug-resistant TA3-MTX-R cells after 48 hrs by neutral red assay; format: functional, cell-based; procedure, shortened: as §1
CCRF-CEM = assay: Cytotoxicity against human CCRF-CEM cells after 48 hrs by neutral red assay; format: functional, cell-based; procedure, shortened: as §1
[3] = Cytotoxicity against mouse MM3MG cells after 48 hrs by neutral red assay; format: cell-based; procedure, shortened: as §1
TA3/Ha [4] = assay: Induction of apoptosis in mouse TA3/Ha cells assessed as caspase 3 activation at 0.5 uM after 24 hrs by Western blot analysis; format: functional, cell-based
Procedure, shortened: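 Caspase 3 measured by Western blot. RIPA lysates, 50 μg protein run on 12% SDS–PAGE. Anti-caspase 3 (1:1000) and tubulin loading control (1:10000) overnight at 4 °C; HRP secondary for 2 h. ECL detection and densitometry.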

TA3/Ha [5] = assay: Induction of apoptosis in mouse TA3/Ha cells assessed as early stage apoptotic cells at 0.5 uM after 24 to 48 hrs using annexin V/propidium iodide staining by flow cytometry; format: functional, cell-based
Procedure, shortened: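 Annexin V-FITC/PI flow cytometry on 1 × 10^5 cells/mL treated for 24 and 48 h at 37 °C, 5% CO2. 5 min staining at room temperature; 5000 events recorded. Early apoptosis scored as annexin V+/PI−. Staurosporine 10 μM as positive control; at least three experiments, ANOVA with Bonferroni test.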

TA3/Ha [6] = assay: Cytotoxicity against mouse TA3/Ha cells up to 24 hrs by lactate dehydrogenase assay; format: functional, cell-based
Procedure, shortened: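 LDH release measured with a kit on 2 × 10^5 cells/mL incubated at 37 °C, 5% CO2, 90% humidity. Supernatant taken after centrifugation at 600g for 3 min, then 30 min with reaction mix at room temperature; absorbance read at 450 nm.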

[7] = Uncoupling respiration effect in mouse TA3/Ha cells after 2 mins by polarographic analysis in presence of FCCP; format: functional
Procedure, shortened: (§2)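 Polarographic respiration of digitonin-permeabilized cells (0.013 μg/mg protein; 2.5 mg protein/mL) in PBS pH 7.4 with 10 mM succinate and 1 μg/mL oligomycin. Cations added in 3 μL DMSO. Atractyloside 5 nmol/mg protein was added before succinate. FCCP added at the end: 0.15 μM for TA3, 0.25 μM for TA3-MTX-R. Slope and K0.5 taken from log–log linear regression; at least three experiments.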

[8] = Uncoupling respiration effect in mouse TA3-MTX-R cells after 2 mins by polarographic analysis in presence of FCCP; format: functional; procedure, shortened: as §2
TA3/Ha [9] = assay: Reduction of ATP level in mouse TA3/Ha cells at 1 to 20 uM after 2 hrs by CellTiter-Glo luminescent assay; format: functional, cell-based
Procedure, shortened: (§3)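 CellTiter-Glo luminescence on 2 × 10^5 cells/mL incubated with cation for 2 h. Aliquot held 10 min at room temperature in the dark before reading; at least three experiments.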

TA3/Ha [10] = assay: Reduction of ATP level in mouse TA3/Ha cells after 2 hrs by CellTiter-Glo luminescent assay; format: functional, cell-based; procedure, shortened: as §3
[11] = Toxicity in mouse TA3/Ha cells assessed as cell membrane integrity after 24 hrs using propidium iodide by flow cytometry; format: cell-based; details: 2 to 4 h, in the assay text read “after 2 to 4 hrs” for “after 24 hrs”
Procedure, shortened: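 Membrane integrity by PI uptake on flow cytometry. Cells were seeded, grown for 24 h at 37 °C, 5% CO2, then given fresh medium with cation for 2 and 4 h before PI was added. Mean ± SEM of at least three experiments.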

TA3/Ha [12] = assay: Increase of oxygen consumption in mouse TA3/Ha cell mitochondria using glutamate and malate as substrate at 10^-4 M after 2 mins by polarographic analysis; format: functional
Procedure, shortened: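 Clark electrode polarography of isolated mitochondria (1.0 mg/mL) at 25 °C. Medium: sucrose/KCl, 3 mM phosphate, Hepes pH 7.0, 2 mM MgCl2. Substrates 2 mM glutamate + 2 mM malate; 0.5 mM ADP, oligomycin and KCN also used.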

TA3/Ha [13] = assay: Decrease of mitochondrial transmembrane potential in mouse TA3/Ha cell mitochondria at 0.2 nmol after 5 mins by safranin and JC-1 staining; format: functional
Procedure, shortened: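 Mitochondria isolated from TA3/Ha tumour cells (washed, BSA-free), 1.0 mg/mL protein. Safranin 20 μM, read 5 min; then 2 mM glutamate + 2 mM malate, read 5 min; then cation added. ΔΨm followed as ΔA511−533nm spectrophotometrically.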

Q: Which IC50 [1] does the source give for `O=C(O)c1cc(O)c(O)c(O)c1` [GALLIC ACID] here?
A: 163 µM

Q: And the IC50 [2]?
A: 160 µM

Q: What about the IC50 (CCRF-CEM) of the same molecule?
A: > 200 µM

Q: And the IC50 [3]?
A: > 200 µM

Q: With `O=C(OCCCCCCCCCCCC[P+](c1ccccc1)(c1ccccc1)c1ccccc1)c1cc(O)c(O)c(O)c1.[Br-]` as the molecule, how does the Activity (TA3/Ha [4]) read?
A: inactive

Q: What about the Activity (TA3/Ha [5]) of the same molecule?
A: Active

Q: And the Activity (TA3/Ha [6])?
A: Active

Q: And the IC50 [1]?
A: 0.74 µM

Q: What about the IC50 [2] of the same molecule?
A: 1.2 µM

Q: And the IC50 (CCRF-CEM)?
A: 0.58 µM

Q: What about the IC50 [3] of the same molecule?
A: 1.38 µM

Q: And the K0.5 [7]?
A: 2.9 ×10⁻⁵ M

Q: What about the K0.5 [8] of the same molecule?
A: 3.1 ×10⁻⁵ M

Q: What about the Activity (TA3/Ha [9]) of the same molecule?
A: Active

Q: And the Activity (TA3/Ha [10])?
A: Dose-dependent effect

Q: And the Activity [11]?
A: Non-toxic

Q: For `O=C(OCCCCCCCC[P+](c1ccccc1)(c1ccccc1)c1ccccc1)c1cc(O)c(O)c(O)c1.[Br-]`, which Activity (TA3/Ha [4]) is on record?
A: inactive

Q: And the Activity (TA3/Ha [5])?
A: Active

Q: What about the Activity (TA3/Ha [6]) of the same molecule?
A: Active

Q: What about the IC50 [1] of the same molecule?
A: 13.4 µM

Q: And the IC50 [2]?
A: 14.4 µM

Q: And the IC50 (CCRF-CEM)?
A: 34.6 µM

Q: And the IC50 [3]?
A: 29.4 µM

Q: What about the Activity (TA3/Ha [12]) of the same molecule?
A: Active

Q: What about the K0.5 [7] of the same molecule?
A: 2.25 ×10⁻⁴ M

Q: What about the K0.5 [8] of the same molecule?
A: 1.91 ×10⁻⁴ M

Q: What about the Activity (TA3/Ha [9]) of the same molecule?
A: Active

Q: What about the Activity (TA3/Ha [10]) of the same molecule?
A: Dose-dependent effect

Q: And the Activity [11]?
A: Non-toxic

Q: Which IC50 [1] does the source give for `c1ccc(P(c2ccccc2)c2ccccc2)cc1` here?
A: 190 µM

Q: What about the IC50 [2] of the same molecule?
A: > 200 µM

Q: And the IC50 (CCRF-CEM)?
A: 184 µM

Q: And the IC50 [3]?
A: > 200 µM

Q: For `N#CC(C#N)=NNc1cccc(Cl)c1`, which Activity (TA3/Ha [13]) is on record?
A: Active
